In ChEMBL document CHEMBL1212693, “Dorsomorphin inhibits BMP signals required for embryogenesis and iron metabolism” (Nat Chem Biol, 2008):
Active and inactive are the calls of the source. No cut-off for these calls is given here.

Columns and labels:
[1] = species on record: Danio rerio; test: Inhibition of BMPR1 in zebrafish assessed as severity of embryonic axis dorsalization at 1 uM treated at 3 hrs post-fertilization measured at 48 hrs; design: scale not given: the % may be the effect or the level left
[2] = species on record: Mus musculus; test: (§1) Inhibition of BMPR1-mediated Smad-5 phosphorylation in BMP4-stimulated mouse PASMC treated 30 mins before BMP4 challenge measured after 30 mins by immunoblot analysis
How it was run: (§2)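 Mouse PASMCs were held 24 h in RPMI with 0.5% FCS. They were preincubated 30 min with test agent, noggin or vehicle, then exposed to recombinant BMP4 for 30 min. SDS lysates were immunoblotted for phospho-SMAD1/5/8 and bands quantified by phosphorimager. Dose-dependence was fitted as a Hill plot.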

[3] = as §1; how it was run: as §2
[4] = species on record: Danio rerio; test: Inhibition of BMPR1-mediated osteoblast differentiation in zebrafish assessed as decrease in alkaline phosphatase level at 1 to 4 uM treated at 24 hrs post-fertilization measured on day 10 post-fertilization
[5] = species on record: Danio rerio; test: Inhibition of BMPR1 in zebrafish assessed as penetrance of moderate embryonic axis dorsalization at 0.2 uM treated at 3 hrs post-fertilization measured at 48 hrs; design: scale not given: the % may be the effect or the level left
How it was run: (§3)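 Compound added at the stated times and concentrations. Gross morphology scored visually at up to 48 h.p.f. for dorsalization of the embryonic axis.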

[6] = species on record: Danio rerio; test: Inhibition of BMPR1 in zebrafish assessed as penetrance of mild embryonic axis dorsalization at 10 uM treated continuously from 6 hrs post-fertilization measured at 48 hrs; design: scale not given: the % may be the effect or the level left; how it was run: as §3
[7] = species on record: Danio rerio; test: Inhibition of BMPR1 in zebrafish assessed as penetrance of mild embryonic axis dorsalization at 10 uM treated continuously from 10 hrs post-fertilization measured at 48 hrs; design: scale not given: the % may be the effect or the level left; how it was run: as §3
[8] = species on record: Danio rerio; test: Inhibition of AMPK in zebrafish assessed as embryonic axis dorsalization at 10 uM treated at 3 hrs post-fertilization measured at 48 hrs; design: scale not given: the % may be the effect or the level left
[9] = species on record: Danio rerio; test: Inhibition of BMPR1 in zebrafish assessed as severity of embryonic axis dorsalization at 10 uM treated at 6 to 8 hrs post-fertilization measured at 48 hrs; design: scale not given: the % may be the effect or the level left
[10] = species on record: Danio rerio; test: Inhibition of BMPR1 in zebrafish assessed as penetrance of normal embryonic axis dorsalization at 10 uM treated continuously from 2 hrs post-fertilization measured after 48 hrs; design: scale not given: the % may be the effect or the level left
[11] = species on record: Danio rerio; test: Inhibition of BMPR1 in zebrafish assessed as penetrance of moderate embryonic axis dorsalization at 10 uM treated continuously from 2 hrs post-fertilization measured after 48 hrs; design: scale not given: the % may be the effect or the level left; how it was run: as §3
[12] = species on record: Danio rerio; test: Inhibition of BMPR1 in zebrafish assessed as penetrance of moderate embryonic axis dorsalization at 10 uM treated at 4 to 8 hrs post-fertilization measured at 48 hrs; design: scale not given: the % may be the effect or the level left; how it was run: as §3
[13] = species on record: Mus musculus; test: Inhibition of BMPR1-mediated Smad-8 phosphorylation in BMP4-stimulated mouse PASMC at 100 to 200 ng/ml treated 30 mins before BMP4 challenge measured after 30 mins by immunoblot analysis; how it was run: as §2
[14] = species on record: Mus musculus; test: Inhibition of BMPR1-mediated MAPK p38 phosphorylation in BMP4-stimulated mouse PASMC treated 30 mins before BMP4 challenge measured after 30 mins by immunoblot analysis
How it was run: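 Mouse PASMCs were held 24 h in 0.5% FCS RPMI, preincubated 30 min with a dose range of compound, then stimulated 30 min with BMP4. Phospho-SMAD1/5/8 and phospho-p38 were detected by immunoblot and quantitated by phosphorimager (RLU). IC50 was derived from a Hill plot of phospho-SMAD1/5/8 inhibition.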

[15] = species on record: Danio rerio; test: Inhibition of BMPR1 in zebrafish assessed as severity of embryonic axis dorsalization at 10 uM treated continuously from 2 hrs post-fertilization measured after 48 hrs; design: scale not given: the % may be the effect or the level left
[16] = species on record: Mus musculus; test: Inhibition of ALK6-mediated Smad-8 phosphorylation in BMPR2 deficient mouse PASMC at 10 uM by immunoblot analysis
How it was run: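 BMPR-II–deficient mouse PASMCs (RPMI, 10% FBS) transiently transfected with constitutively active ALK2, ALK3 or ALK6 cDNA, or plasmid-only control. Incubated with or without compound (10 µM). Extracts lysed in SDS buffer, run on SDS-PAGE and immunoblotted for phospho-SMAD1/5/8; quantitated by phosphorimager.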

[17] = species on record: Danio rerio; test: Inhibition of BMPR1 in zebrafish assessed as penetrance of moderate embryonic axis dorsalization at 10 uM treated at 2 to 6 hrs post-fertilization measured at 48 hrs; design: scale not given: the % may be the effect or the level left; how it was run: as §3
[18] = species on record: Mus musculus; test: Inhibition of BMPR1-mediated Smad-8 phosphorylation in BMP7-stimulated mouse BMPR2 deficient PASMC at 4 uM treated 30 mins before BMP7measured after 30 mins by immunoblot analysis
[19] = species on record: Danio rerio; test: Toxicity in zebrafish assessed as survivability at 10 uM treated at 3 hrs post-fertilization measured at 48 hrs; type: organism-based; settings: in vivo
[20] = species on record: Danio rerio; test: Inhibition of BMPR1 in zebrafish assessed as penetrance of normal embryonic axis dorsalization at 10 uM treated at 2 to 6 hrs post-fertilization measured at 48 hrs; design: scale not given: the % may be the effect or the level left
[21] = species on record: Danio rerio; test: Inhibition of BMPR1 in zebrafish assessed as severity of embryonic axis dorsalization at 10 uM treated continuously from 6 hrs post-fertilization measured at 48 hrs; design: scale not given: the % may be the effect or the level left
[22] = species on record: Danio rerio; test: Inhibition of BMPR1 in zebrafish assessed as penetrance of mild embryonic axis dorsalization at 5 uM treated at 3 hrs post-fertilization measured at 48 hrs; design: scale not given: the % may be the effect or the level left; how it was run: as §3
[23] = species on record: Mus musculus; test: Inhibition of BMPR1-mediated Smad-5 phosphorylation in BMP2-stimulated mouse BMPR2 deficient PASMC at 4 uM treated 30 mins before BMP2 challenge measured after 30 mins by immunoblot analysis
[24] = species on record: Danio rerio; test: Inhibition of BMPR1 in zebrafish assessed as penetrance of mild embryonic axis dorsalization at 10 uM treated at 2 to 6 hrs post-fertilization measured at 48 hrs; design: scale not given: the % may be the effect or the level left; how it was run: as §3
[25] = species on record: Danio rerio; test: Inhibition of BMPR1 in zebrafish assessed as penetrance of mild embryonic axis dorsalization at 10 uM treated continuously from 2 hrs post-fertilization measured after 48 hrs; design: scale not given: the % may be the effect or the level left; how it was run: as §3
[26] = species on record: Mus musculus; test: Inhibition of BMPR1-mediated Smad-1 phosphorylation in BMP6-stimulated mouse BMPR2 deficient PASMC at 4 uM treated 30 mins before BMP6 challenge measured after 30 mins by immunoblot analysis
How it was run: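 PASMCs (wild-type or BMPR-II–deficient) were kept 24 h in RPMI with 0.5% FCS, preincubated 30 min with compound or vehicle, then stimulated 30 min with recombinant BMP (10 ng ml−1). Extracts in SDS-lysis buffer were immunoblotted for phospho-SMAD1/5/8, with total SMAD1 and α-tubulin as loading controls. Bands were quantitated by phosphorimager.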

[27] = test system: Danio rerio; test: Inhibition of iron-dextran conjugate-induced Smad-1 phosphorylation in zebrafish at 23 ug/g, iv after 1 hr relative to control; type: functional
[28] = species on record: Danio rerio; test: Inhibition of BMPR1 in zebrafish assessed as severity of embryonic axis dorsalization at 5 uM treated at 3 hrs post-fertilization measured at 48 hrs; design: scale not given: the % may be the effect or the level left
[29] = species on record: Mus musculus; test: Inhibition of BMPR1-mediated Smad-5 phosphorylation in BMP7-stimulated mouse PASMC at 4 uM treated 30 mins before BMP7 challenge measured after 30 mins by immunoblot analysis
How it was run: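 Wild-type mouse PASMCs were kept in RPMI with 0.5% FCS for 24 h. They were preincubated with compound or vehicle for 30 min, then stimulated for 30 min with recombinant BMP2, BMP4, BMP6 or BMP7 at 10 ng ml−1. Lysates in SDS buffer were immunoblotted with anti-phospho-SMAD1/5/8. Total SMAD1 and α-tubulin served as loading controls, and bands were quantified by phosphorimager.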

With `c1cc(-c2cnn3cc(-c4ccc(OCCN5CCCCC5)cc4)cnc23)ccn1` [DORSOMORPHIN] the Activity [1] was 0%, the inhibition [2] was “Dose-dependent effect” and the IC50 [3] was 470 nM. For the same compound, the inhibition [4] was “Active”, the Activity [5] was 0% and the Activity [6] was 22%. It also gave an Activity [7] of 0%, an Activity [8] of 100% and an Activity [9] of 0%. It also gave an Activity [10] of 0%, an Activity [11] of 0% and an Activity [12] of 35%. The inhibition [13] was “Active”, the inhibition [14] was “inactive” and the Activity [15] was 100%. The inhibition [16] was “Active”, the Activity [17] was 44% and the inhibition [18] was “Active”. For the same compound, the Activity [19] was “Non-toxic”, the Activity [20] was 0% and the Activity [21] was 0%. For the same compound, the Activity [22] was 19%, the inhibition [23] was “Active” and the Activity [24] was 17%. For the same compound, the Activity [25] was 0%, the inhibition [26] was “Active” and the “fold change (FC)” value [27] was 3. For the same compound, the Activity [28] was 19% and the inhibition [29] was “Active”.
